According to ChEMBL document CHEMBL1157640, “Exploration of inhibitors for diaminopimelate aminotransferase” (Bioorg Med Chem, 2010):
Active and inactive are the calls of the source. The rule behind the calls is not given here.

Experiments:
[1] = target: LL-diaminopimelate aminotransferase, chloroplastic (Arabidopsis thaliana) (UniProt Q93ZN9); assay: Inhibition of Arabidopsis thaliana LL-DAP-AT expressed in Escherichia coli at 10 uM by aminobenzaldehyde-based assay
How it was run: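 Robotic 96-well screen against C-terminal His6-tagged A. thaliana LL-DAP-AT (0.0043 mg/mL final) in 100 mM HEPES-KOH pH 7.6, with 8.5 mM 2-oxoglutarate, 7 mM OAB and 2.0 mM LL-DAP final. Inhibitor 10 µM final in DMSO, assuming MW 500. Absorbance at 440 nm read in triplicate before enzyme addition and after 3 h at room temperature. Activity taken relative to no-inhibitor wells; no-enzyme wells served as blank.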

[2] = target: LL-diaminopimelate aminotransferase, chloroplastic (Arabidopsis thaliana, UniProt Q93ZN9); assay: Inhibition of Arabidopsis thaliana LL-DAP-AT expressed in Escherichia coli by aminobenzaldehyde-based assay
How it was run: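 His6-tagged A. thaliana LL-DAP-AT (0.0043 mg/mL final) in 1 mL cuvettes with 100 mM HEPES-KOH pH 7.6, 8.5 mM 2-OG, 7 mM OAB and 2.0 mM LL-DAP. Inhibitor at 5–200 µM final, added in 50 µL DMSO. A440 followed for 200 min, read every 2 min.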

[3] = target: LL-diaminopimelate aminotransferase, chloroplastic (Arabidopsis thaliana) (UniProt Q93ZN9); assay: Inhibition of Arabidopsis thaliana LL-DAP-AT expressed in Escherichia coli assessed as time dependent type of inhibition by aminobenzaldehyde-based assay
How it was run: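 Recombinant C-terminal His6-tagged enzyme (0.043 mg/mL, 100 µL) preincubated with 50 µL inhibitor (stock chosen from IC50 measurements) for six different times. Mixture then added to 850 µL substrate buffer: 100 mM HEPES-KOH pH 7.6, 2-oxoglutarate, 2-aminobenzaldehyde, racemic DAP. Absorbance at 440 nm recorded for 200 min. Percentage inhibition compared across preincubation times; no-inhibitor and no-enzyme controls included.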

[4] = target: LL-diaminopimelate aminotransferase, chloroplastic (Arabidopsis thaliana) (UniProt Q93ZN9); assay: Inhibition of Arabidopsis thaliana LL-DAP-AT expressed in Escherichia coli assessed as time independent type of inhibition by aminobenzaldehyde-based assay
How it was run: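 Enzyme (100 µL) and inhibitor (50 µL) were preincubated for six different times, then added to 850 µL of OAB-coupled substrate buffer. Inhibitor level was chosen from the IC50. A440 recorded as in the IC50 assay, with positive and no-enzyme controls. Time independence was judged by whether percent inhibition changed with preincubation time.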

Pseudomonas aeruginosa = assay: Antimicrobial activity against Pseudomonas aeruginosa ATCC 15442 at <200 ug/mL; type: functional, organism-based
How it was run: (§1)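 Soft agar overlay (0.75% w/v) seeded with 1% overnight culture of indicator strain, poured over 1.5% w/v solid agar; LB medium for Gram-negative, M17 for Gram-positive. 10 µL of test solution spotted and air-dried, with solvent controls (acetonitrile or methanol). Incubated overnight, 37 °C Gram-negative, 30 °C Gram-positive; scored for growth-inhibition halos.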

Staphylococcus aureus = assay: Antimicrobial activity against Staphylococcus aureus ATCC 25923 at <200 ug/mL; type: functional, organism-based; how it was run: as §1
Carnobacterium divergens = assay: Antimicrobial activity against Carnobacterium divergens LV13 at <200 ug/mL; type: functional, organism-based; how it was run: as §1
Escherichia coli = assay: Antimicrobial activity against Escherichia coli DH5alpha at <200 ug/mL; type: functional, organism-based; how it was run: as §1
Salmonella typhimurium = assay: Antimicrobial activity against Salmonella Typhimurium ATCC 23564 at <200 ug/mL; type: functional, organism-based; conditions: Salmonella enterica subsp. enterica serovar Typhimurium; how it was run: as §1

Chain of LL-diaminopimelate aminotransferase, chloroplastic (Arabidopsis thaliana) (Q93ZN9 whole entry): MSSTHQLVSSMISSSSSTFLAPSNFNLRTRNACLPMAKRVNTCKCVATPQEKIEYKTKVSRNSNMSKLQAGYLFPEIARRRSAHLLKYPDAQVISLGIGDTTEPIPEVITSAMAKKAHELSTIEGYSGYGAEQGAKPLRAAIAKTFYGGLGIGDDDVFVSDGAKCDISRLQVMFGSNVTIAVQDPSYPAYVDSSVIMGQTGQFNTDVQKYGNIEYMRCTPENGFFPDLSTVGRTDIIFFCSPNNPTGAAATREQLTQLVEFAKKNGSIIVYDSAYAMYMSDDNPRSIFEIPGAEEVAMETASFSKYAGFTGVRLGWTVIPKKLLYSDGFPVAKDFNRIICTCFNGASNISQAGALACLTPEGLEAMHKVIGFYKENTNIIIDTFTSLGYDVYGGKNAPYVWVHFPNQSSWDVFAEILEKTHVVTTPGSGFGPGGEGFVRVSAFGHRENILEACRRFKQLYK
Chain of LL-diaminopimelate aminotransferase, chloroplastic (Q93ZN9 whole entry): as above

| SMILES | inhibition [1] [%] | IC50 ([2]; read-out: IC50) [µM] | also measured |
| --- | --- | --- | --- |
| O=C1/C(=C/c2cn(-c3ccccc3)nc2-c2cccs2)SC(=S)N1C1CCS(=O)(=O)C1 (stereo unspecified) | 13 | 117 |  |
| COc1ccc(/C=C2\SC(=S)NC2=O)cc1I | 29 | 180 |  |
| O=C1NC(=S)S/C1=C\c1cccc2ccccc12 |  |  | IC50 [2]: Not Active |
| C=CCN1C(=O)/C(=C\c2cc3ccccc3n2Cc2ccc([N+](=O)[O-])cc2)C(=O)NC1=S | 33 | 69 |  |
| CC(=O)/N=C1\NC(=O)/C(=C/c2ccc(-c3ccc([N+](=O)[O-])cc3)o2)S1 | 52 | 78 |  |
| CN1C(=O)/C(=C/c2cc3ccccc3n2CC(=O)O)C(=O)N(c2ccc(Cl)cc2)C1=O | 14 | 65 |  |
| O=C(Cn1c(/C=C2/C(=O)NC(=S)N(c3ccccc3)C2=O)cc2ccccc21)Nc1ccccc1 | 45 | 33 | inhibition [3]: Active |
| O=C1OC(c2ccccc2)=C/C1=N\Nc1ccccc1C(=O)O | 16 | 39 | inhibition [4]: Active; inhibition (Pseudomonas aeruginosa): inactive; inhibition (Staphylococcus aureus): inactive; inhibition (Carnobacterium divergens): inactive; inhibition (Escherichia coli): inactive; inhibition (Salmonella typhimurium): inactive |
| Cc1ccsc1/C=C1\SC(=S)N(C(C)c2ccccc2)C1=O (stereo unspecified) | 13 | 127 |  |
| Cc1nc(C)c(C(=O)/C=C2/Nc3ccccc3NC2=O)s1 | 18 | 56 |  |
| Cc1ccc(S(=O)(=O)N2C(=O)/C(=C3\SC(=S)NC3=O)c3ccccc32)cc1 | 25 | 70 |  |
| NNC(=O)c1cc2ccccc2cc1NS(=O)(=O)c1ccccc1 | 33 | 5 | inhibition (Pseudomonas aeruginosa): inactive; inhibition (Staphylococcus aureus): inactive; inhibition (Carnobacterium divergens): inactive; inhibition (Escherichia coli): inactive; inhibition (Salmonella typhimurium): inactive |
| O=C1NC(=S)S/C1=C\c1ccccc1O |  | > 200 |  |
| COc1ccc(OC)c(Nc2nc3ccccc3nc2NS(=O)(=O)c2cccc([N+](=O)[O-])c2)c1 | 13 | 153 |  |
| CCN1C(=O)/C(=C/c2ccccc2O)SC1=S |  | > 200 |  |
| O=C1NC(=S)N(c2cccc(Br)c2)C(=O)/C1=C\c1ccco1 | 17 | > 200 |  |
| COc1ccc(/C=C2/C=C(c3ccccc3)OC2=O)c(OC)c1 | 14 | 159 |  |
| O=C1NC(=S)S/C1=C\c1ccc(Cl)cc1 |  | > 200 |  |
| CCN1C(=O)/C(=C/c2cccc3ccccc23)SC1=S |  | 200 |  |
| CC(=O)NN1C(=O)/C(=C/c2ccc(Br)o2)SC1=S | 13 | 41 | inhibition [4]: Active |
| COc1ccc(N2C(=O)NC(=O)/C(=C/c3ccc(-c4cccc(Cl)c4)o3)C2=O)cc1 | 20 | 42 |  |
| O/C(=C\c1nc2ccccc2nc1O)c1cccs1 | 15 | 31 |  |

| SMILES | inhibition [1] [%] | IC50 ([2]; read-out: IC50) [µM] | also measured |
| --- | --- | --- | --- |
| CCN1C(=O)/C(=C/c2ccccc2)SC1=S |  | > 200 |  |
| CN(C)c1ccc(/C=C2\SC(=S)NC2=O)cc1 |  | 127 |  |
| COc1ccc(/C=C2\SC(=S)N(N)C2=O)cc1 |  | 155 |  |
| COc1ccccc1N1C(=O)/C(=C\c2cc3ccccc3n2Cc2ccccc2)C(=O)NC1=S | 20 | 62 |  |
| CC(=O)NN1C(=O)/C(=C/c2ccccc2)SC1=S |  |  | IC50 [2]: Not Active |
| CCN1C(=O)/C(=C/c2ccc(OC)cc2)SC1=S |  | > 200 |  |
| C=CCN1C(=O)/C(=C2/C(=O)N(S(=O)(=O)c3ccc(OC)cc3)c3ccccc32)SC1=S | 18 | 194 |  |
| Cc1ccc(C2=NC(=O)/C(=C/c3cc4c(cc3Br)OCO4)S2)cc1 | 13 | 130 |  |
| CCOC(=O)C1=C(Nc2ccc([N+](=O)[O-])cc2)S/C(=C\c2ccc(N(C)C)cc2)C1=O | 19 | 141 |  |
| COc1ccc(C=C2C(=O)NC(=S)NC2=O)cc1OCc1ccccc1Cl | 48 | 121 |  |
| Cc1cc(C=C2C(=O)NC(=S)NC2=O)c(C)n1C | 15 | 25 | inhibition [4]: Active; inhibition (Pseudomonas aeruginosa): inactive; inhibition (Staphylococcus aureus): inactive; inhibition (Carnobacterium divergens): inactive; inhibition (Escherichia coli): inactive; inhibition (Salmonella typhimurium): inactive |
| NN1C(=O)/C(=C/c2ccccc2)SC1=S |  |  | IC50 [2]: Not Active |
| CCN1C(=O)/C(=C/c2cc(Cc3ccccc3Cl)ccc2O)SC1=S | 13 | 46 | inhibition [4]: Active |
| CCN1C(=O)/C(=C/c2ccc(Cl)cc2)SC1=S |  | 200 |  |
| CC(=O)c1ccc(Nc2nc(-c3cc4ccccc4oc3=O)cs2)cc1 | 16 | > 200 |  |
| Cc1ccc(N2C(=O)/C(=C\c3cc4ccccc4n3CC(=O)O)C(=O)N(C)C2=O)cc1 | 17 | 37 |  |
| CCOC(=O)C1=C(Nc2ccc(OC)cc2)S/C(=C\c2ccc(N(C)C)cc2)C1=O | 22 | > 200 |  |
| Cc1ccsc1/C=C1\SC(=S)N(CC2CCCO2)C1=O (stereo unspecified) | 14 | > 200 |  |
| C/C(=N\NC(=O)c1cc(C2CC2)n[nH]1)c1ccc(C)cc1 | 14 | > 200 |  |
| C=CCN1C(=O)NC(=O)/C(=C/c2ccc(-c3ccc(C(=O)OCC)cc3)o2)C1=O | 16 | > 200 |  |
| O=C(N/N=C/c1ccc(O)cc1O)c1[nH]c2ccc([N+](=O)[O-])cc2c1-c1ccccc1 | 15 | 45 |  |
| Cc1ccc(OCCn2c(C=C3C(=O)NC(=O)NC3=O)cc3ccccc32)cc1C | 28 | 99 |  |

| SMILES | inhibition [1] [%] | IC50 ([2]; read-out: IC50) [µM] | also measured |
| --- | --- | --- | --- |
| N=C1NC(=O)/C(=C/c2ccc(-c3ccc([N+](=O)[O-])cc3Br)o2)S1 | 13 | 85 |  |
| C=CCN1C(=O)/C(=C\c2cc3ccccc3n2C)C(=O)NC1=S | 35 | 75 |  |
| COc1ccc(/C=C2\SC(=S)NC2=O)cc1 |  | 142 |  |
| O=C(N/N=C/c1ccc(F)cc1)c1cc(-c2ccc3ccccc3c2)n[nH]1 | 14 | 161 |  |
| COc1cc(-c2nnc(SCC(=O)c3ccc(F)cc3)n2-c2ccccc2)cc(OC)c1OC | 14 | > 200 |  |
| N/C(=N\[N+](=O)[O-])N/N=C\c1ccc(-c2cccc([N+](=O)[O-])c2)o1 | 13 | > 200 |  |
| O=C1OC(c2ccccc2Cl)=N/C1=C/c1ccc(OC(=O)c2ccccc2Cl)c(O)c1 | 30 | 81 |  |
| O=C1NC(=S)S/C1=C\c1ccccc1[N+](=O)[O-] |  |  | IC50 [2]: Not Active |
| Cc1c(C(=O)NC(=S)Nc2ccc3oc(-c4ccccc4Cl)nc3c2)oc2ccccc12 | 19 | 83 |  |
| O=C(Cn1c(/C=C2/C(=O)NC(=O)N(c3cccc(F)c3)C2=O)cc2ccccc21)Nc1ccccc1 | 18 | 52 |  |
| Cc1ccc(N2C(=O)/C(=C\c3cc4ccccc4[nH]3)C(=O)NC2=S)cc1 | 16 | 164 |  |
| CC(=O)NN1C(=O)/C(=C/c2ccc(Cl)cc2)SC1=S |  |  | IC50 [2]: Not Active |
| NN1C(=O)/C(=C/c2ccc(Cl)cc2)SC1=S |  |  | IC50 [2]: Not Active |
| COc1ccc(/C=C2\SC(=S)N(NC(C)=O)C2=O)cc1 |  | > 200 |  |
| Cc1[nH]n(-c2ccccc2)c(=O)c1C=C1C(=O)N(C)C(=O)N(C)C1=O | 20 | 45 | inhibition [4]: Active |
| C=C(C)COc1ccc2c(c1)oc(=O)c1cc(OC)ccc12 | 25 | > 200 |  |
| Cc1ccc(NC(=O)/C(C#N)=C/c2ccc(N(C)C)o2)cc1C | 14 | > 200 |  |
| COc1cc(OC)c(OC)cc1/C=N/n1c(S)nnc1-c1ccc(C)cc1 | 18 | > 200 |  |
| CC(=O)NN1C(=O)/C(=C/c2ccc(-c3ccc([N+](=O)[O-])cc3)o2)SC1=S |  | 73 |  |
| CN1C(=O)C(=Cc2cccn2-c2cccc([N+](=O)[O-])c2)C(=O)N(C)C1=O | 13 | > 200 |  |
